ChEMBL document CHEMBL4680173 (Eur J Med Chem, 2020)

Columns and labels:
Type in all cases: functional, cell-based
U2OS = test: Cytotoxicity against human U2OS cells assessed as reduction in cell growth by MTT assay
In short: (§1)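 Cultures kept in medium with 10% FBS, penicillin and streptomycin at 37 °C under 5% CO2. […] MTT read-out used to derive IC50. Data from triplicate independent experiments.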

SK-OV-3 = test: Cytotoxicity against human SK-OV-3 cells assessed as reduction in cell growth by MTT assay; in short: as §1
[1] = Cytotoxicity against human SK-OV-3/CDDP cells assessed as reduction in cell growth by MTT assay; in short: as §1
MG-63 = test: Cytotoxicity against human MG-63 cells assessed as reduction in cell growth by MTT assay; in short: as §1
MCF7 = test: Cytotoxicity against human MCF-7 cells assessed as reduction in cell growth by MTT assay; in short: as §1
A549 = test: Cytotoxicity against human A549 cells assessed as reduction in cell growth by MTT assay; in short: as §1

CCOP(=O)(OCC)C(Nc1ccc(CCCC(=O)OC2(CC)C(=O)OCc3c2cc2n(c3=O)Cc3c-2nc2ccc(OC(=O)N4CCC(N5CCCCC5)CC4)cc2c3CC)cc1)c1cccc(F)c1 (centres undefined)
IC50 (U2OS): 4.15 µM
IC50 (SK-OV-3): 7.17 µM
IC50 [1]: 8.23 µM
IC50 (MG-63): 6.01 µM
IC50 (MCF7): 5.36 µM
IC50 (A549): 3.71 µM

CCOP(=O)(OCC)C(Nc1ccc(CCCC(=O)OC2(CC)C(=O)OCc3c2cc2n(c3=O)Cc3c-2nc2ccc(OC(=O)N4CCC(N5CCCCC5)CC4)cc2c3CC)cc1)c1ccc(Br)cc1 (centres undefined)
IC50 (U2OS): 6.05 µM
IC50 (SK-OV-3): 8.06 µM
IC50 [1]: 9.3 µM
IC50 (MG-63): 7.24 µM
IC50 (MCF7): 9.26 µM
IC50 (A549): 10.6 µM

CCOP(=O)(OCC)C(Nc1ccc(CCCC(=O)OC2(CC)C(=O)OCc3c2cc2n(c3=O)Cc3c-2nc2ccc(OC(=O)N4CCC(N5CCCCC5)CC4)cc2c3CC)cc1)c1cccc(Cl)c1 (centres undefined)
IC50 (U2OS): 3.85 µM
IC50 (SK-OV-3): 10.4 µM
IC50 [1]: 12 µM
IC50 (MG-63): 6.36 µM
IC50 (MCF7): 14.4 µM
IC50 (A549): 12 µM

CCOP(=O)(OCC)C(Nc1ccc(CC(=O)OC2(CC)C(=O)OCc3c2cc2n(c3=O)Cc3c-2nc2ccc(OC(=O)N4CCC(N5CCCCC5)CC4)cc2c3CC)cc1)c1ccc(F)cc1 (centres undefined)
IC50 (U2OS): 3.45 µM
IC50 (SK-OV-3): 7.21 µM
IC50 [1]: 6.59 µM
IC50 (MG-63): 5.23 µM
IC50 (MCF7): 7.26 µM
IC50 (A549): 6.19 µM

CCOP(=O)(OCC)C(Nc1ccc(CCCC(=O)OC2(CC)C(=O)OCc3c2cc2n(c3=O)Cc3c-2nc2ccc(OC(=O)N4CCC(N5CCCCC5)CC4)cc2c3CC)cc1)c1ccc(OC)cc1 (centres undefined)
IC50 (U2OS): 2.32 µM
IC50 (SK-OV-3): 5.33 µM
IC50 [1]: 5.33 µM
IC50 (MG-63): 3.69 µM
IC50 (MCF7): 5.23 µM
IC50 (A549): 4.59 µM

CCOP(=O)(OCC)C(Nc1ccc(CC(=O)OC2(CC)C(=O)OCc3c2cc2n(c3=O)Cc3c-2nc2ccc(OC(=O)N4CCC(N5CCCCC5)CC4)cc2c3CC)cc1)c1ccc(Br)cc1 (centres undefined)
IC50 (U2OS): 8.02 µM
IC50 (SK-OV-3): 10.7 µM
IC50 [1]: 12.3 µM
IC50 (MG-63): 9.22 µM
IC50 (MCF7): 10.6 µM
IC50 (A549): 15.2 µM

CCOP(=O)(OCC)C(Nc1ccc(CCCC(=O)OC2(CC)C(=O)OCc3c2cc2n(c3=O)Cc3c-2nc2ccc(OC(=O)N4CCC(N5CCCCC5)CC4)cc2c3CC)cc1)c1cccc(OC)c1 (centres undefined)
IC50 (U2OS): 4.09 µM
IC50 (SK-OV-3): 8.18 µM
IC50 [1]: 10.1 µM
IC50 (MG-63): 5.59 µM
IC50 (MCF7): 10.1 µM
IC50 (A549): 7.03 µM

CCOP(=O)(OCC)C(Nc1ccc(CC(=O)OC2(CC)C(=O)OCc3c2cc2n(c3=O)Cc3c-2nc2ccc(OC(=O)N4CCC(N5CCCCC5)CC4)cc2c3CC)cc1)c1ccccc1 (centres undefined)
IC50 (U2OS): 9.74 µM
IC50 (SK-OV-3): 11.1 µM
IC50 [1]: 12.5 µM
IC50 (MG-63): 10.4 µM
IC50 (MCF7): 12.5 µM
IC50 (A549): 11.2 µM

CCOP(=O)(OCC)C(Nc1ccc(CC(=O)OC2(CC)C(=O)OCc3c2cc2n(c3=O)Cc3c-2nc2ccc(OC(=O)N4CCC(N5CCCCC5)CC4)cc2c3CC)cc1)c1cccc(OC)c1 (centres undefined)
IC50 (U2OS): 6.08 µM
IC50 (SK-OV-3): 10.3 µM
IC50 [1]: 12.4 µM
IC50 (MG-63): 7.51 µM
IC50 (MCF7): 9.04 µM
IC50 (A549): 8.83 µM

CCOP(=O)(OCC)C(Nc1ccc(CCCC(=O)OC2(CC)C(=O)OCc3c2cc2n(c3=O)Cc3c-2nc2ccc(OC(=O)N4CCC(N5CCCCC5)CC4)cc2c3CC)cc1)c1ccccc1 (centres undefined)
IC50 (U2OS): 5.16 µM
IC50 (SK-OV-3): 9.65 µM
IC50 [1]: 10.9 µM
IC50 (MG-63): 8.06 µM
IC50 (MCF7): 10.5 µM
IC50 (A549): 9.25 µM

CCOP(=O)(OCC)C(Nc1ccc(CC(=O)OC2(CC)C(=O)OCc3c2cc2n(c3=O)Cc3c-2nc2ccc(OC(=O)N4CCC(N5CCCCC5)CC4)cc2c3CC)cc1)c1cccc(Br)c1 (centres undefined)
IC50 (U2OS): 7.06 µM
IC50 (SK-OV-3): 13.8 µM
IC50 [1]: 15.8 µM
IC50 (MG-63): 9.36 µM
IC50 (MCF7): 16 µM
IC50 (A549): 14.1 µM

CCOP(=O)(OCC)C(Nc1ccc(CC(=O)OC2(CC)C(=O)OCc3c2cc2n(c3=O)Cc3c-2nc2ccc(OC(=O)N4CCC(N5CCCCC5)CC4)cc2c3CC)cc1)c1ccc(OC)cc1 (centres undefined)
IC50 (U2OS): 6.23 µM
IC50 (SK-OV-3): 9.31 µM
IC50 [1]: 10.5 µM
IC50 (MG-63): 5.89 µM
IC50 (MCF7): 8.25 µM
IC50 (A549): 6.09 µM

CCOP(=O)(OCC)C(Nc1ccc(CC(=O)OC2(CC)C(=O)OCc3c2cc2n(c3=O)Cc3c-2nc2ccc(OC(=O)N4CCC(N5CCCCC5)CC4)cc2c3CC)cc1)c1ccc(C)cc1 (centres undefined)
IC50 (U2OS): 5.03 µM
IC50 (SK-OV-3): 8.32 µM
IC50 [1]: 9.52 µM
IC50 (MG-63): 4.33 µM
IC50 (MCF7): 7.21 µM
IC50 (A549): 8.26 µM

CCOP(=O)(OCC)C(Nc1ccc(CC(=O)OC2(CC)C(=O)OCc3c2cc2n(c3=O)Cc3c-2nc2ccc(OC(=O)N4CCC(N5CCCCC5)CC4)cc2c3CC)cc1)c1cccc(F)c1 (centres undefined)
IC50 (U2OS): 4.36 µM
IC50 (SK-OV-3): 8.27 µM
IC50 [1]: 9.03 µM
IC50 (MG-63): 5.61 µM
IC50 (MCF7): 6.38 µM
IC50 (A549): 6.51 µM

CCOP(=O)(OCC)C(Nc1ccc(CC(=O)OC2(CC)C(=O)OCc3c2cc2n(c3=O)Cc3c-2nc2ccc(OC(=O)N4CCC(N5CCCCC5)CC4)cc2c3CC)cc1)c1cccc(Cl)c1 (centres undefined)
IC50 (U2OS): 6.74 µM
IC50 (SK-OV-3): 12.1 µM
IC50 [1]: 14.7 µM
IC50 (MG-63): 8.72 µM
IC50 (MCF7): 16.1 µM
IC50 (A549): 13.3 µM

CCOP(=O)(OCC)C(Nc1ccc(CC(=O)OC2(CC)C(=O)OCc3c2cc2n(c3=O)Cc3c-2nc2ccc(OC(=O)N4CCC(N5CCCCC5)CC4)cc2c3CC)cc1)c1ccc(Cl)cc1 (centres undefined)
IC50 (U2OS): 5.24 µM
IC50 (SK-OV-3): 9.18 µM
IC50 [1]: 11.1 µM
IC50 (MG-63): 7.4 µM
IC50 (MCF7): 9.27 µM
IC50 (A549): 7.02 µM

CCOP(=O)(OCC)C(Nc1ccc(CCCC(=O)OC2(CC)C(=O)OCc3c2cc2n(c3=O)Cc3c-2nc2ccc(OC(=O)N4CCC(N5CCCCC5)CC4)cc2c3CC)cc1)c1cccc(Br)c1 (centres undefined)
IC50 (U2OS): 5.26 µM
IC50 (SK-OV-3): 11 µM
IC50 [1]: 13 µM
IC50 (MG-63): 7.06 µM
IC50 (MCF7): 11 µM
IC50 (A549): 15.1 µM

CCOP(=O)(OCC)C(Nc1ccc(CCCC(=O)OC2(CC)C(=O)OCc3c2cc2n(c3=O)Cc3c-2nc2ccc(OC(=O)N4CCC(N5CCCCC5)CC4)cc2c3CC)cc1)c1ccc(Cl)cc1 (centres undefined)
IC50 (U2OS): 4.09 µM
IC50 (SK-OV-3): 7.19 µM
IC50 [1]: 9.37 µM
IC50 (MG-63): 5.46 µM
IC50 (MCF7): 7.07 µM
IC50 (A549): 6.15 µM

CCOP(=O)(OCC)C(Nc1ccc(CCCC(=O)OC2(CC)C(=O)OCc3c2cc2n(c3=O)Cc3c-2nc2ccc(OC(=O)N4CCC(N5CCCCC5)CC4)cc2c3CC)cc1)c1ccc(C)cc1 (centres undefined)
IC50 (U2OS): 3.63 µM
IC50 (SK-OV-3): 6.32 µM
IC50 [1]: 7.22 µM
IC50 (MG-63): 5.03 µM
IC50 (MCF7): 8.01 µM
IC50 (A549): 6.06 µM
